From ChEMBL document CHEMBL4706565, “Anti-glioma effects of 2-aminothiophene-3-carboxamide derivatives, ANO1 channel blockers” (Eur J Med Chem, 2020)
Calls of active or inactive are those of the source. The rule behind the calls is not given here.

Tests used:
U-251 [1] = assay: Inhibition of anchorage-independent colony formation in human U251 cells at 10 uM incubated for 14 days by crystal violet staining based soft agar colony formation assay; format: functional, cell-based; conditions: time 14.0 day
How it was run: (§1)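 Soft agar assay: 2.0×10^3 U251 cells in complete medium with 0.3% agar over a 0.6% bottom agar layer. Treated with compounds at 1-100 μM for 14 days, 37 °C, 5% CO2. Colonies stained with crystal violet for 24 h, whole wells photographed and colonies counted against DMSO control; n = 3.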

U-251 [2] = assay: Inhibition of anchorage-independent colony formation in human U251 cells at 100 uM incubated for 14 days by crystal violet staining based soft agar colony formation assay; format: functional; conditions: U-251, 336 h, time 14 day; how it was run: as §1
U-251 [3] = assay: Inhibition of cell invasion in human U251 cells at 10 uM incubated for 48 hrs by Boyden chamber method; format: functional
How it was run: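 Boyden chamber invasion: U251 cells serum-starved 24 h, then 2.5×10^5 cells seeded in 8-μm ECMatrix-coated transwells. Treated with compound at 1 or 10 μM for 48 h at 37 °C. Invasion ratio from relative fluorescence.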

U-251 [4] = assay: Antiproliferative activity against human U251 cells overexpressing ANO1 assessed as reduction in cell viability measured after 72 hrs by Celltiter-glo assay; format: functional
How it was run: (§2)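 5.0×10^3 cells/well seeded, overnight, then compounds added as 1:4 serial dilutions in DMSO; viability read after 72 h with CellTiter-Glo luminescence. GI50 from fitted dose-response curves; triplicate wells, SD from three independent experiments. DMEM for U251 and U138, MEM for U87MG, both with 10% FBS and pen/strep, 37 °C, 5% CO2.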

U-87 MG = assay: Antiproliferative activity against human U87MG cells overexpressing ANO1 assessed as reduction in cell viability measured after 72 hrs by Celltiter-glo assay; format: functional, U-87MG ATCC; how it was run: as §2
U138-MG = assay: Antiproliferative activity against human U138 cells overexpressing ANO1 assessed as reduction in cell viability measured after 72 hrs by Celltiter-glo assay; format: functional; how it was run: as §2
U-251 [5] = assay: Inhibition of colony formation in human U251 cells at 3 uM incubated for 14 days by crystal violet dye based assay; format: functional, cell-based; conditions: time 14.0 day
How it was run: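 U251 cells, 1.0×10^3 per well, treated with compound (1, 3 or 10 μM) for 2 weeks at 37 °C, 5% CO2. Colonies stained 24 h with crystal violet in methanol/formaldehyde/PBS, washed, extracted with 10% acetic acid and read at A570 nm. Compared against DMSO control.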

U-251 [6] = assay: Inhibition of anchorage-independent colony formation in human U251 cells incubated for 14 days by crystal violet staining based soft agar colony formation assay; format: functional, cell-based; conditions: dose 30-100 µM, time 14.0 day; how it was run: as §1
Anoctamin-2 = target: T1, Anoctamin-2 (Mus musculus, UniProt Q8CFW1); assay: Inhibition of GFP-fused mouse ANO2 channel expressed in HEK293A cells assessed as inhibition of channel current amplitude at membrane potential of +80 mV by patch clamp electrophysiology assay; format: cell-based, HEK293-A
T1 sequence (Q8CFW1 whole entry): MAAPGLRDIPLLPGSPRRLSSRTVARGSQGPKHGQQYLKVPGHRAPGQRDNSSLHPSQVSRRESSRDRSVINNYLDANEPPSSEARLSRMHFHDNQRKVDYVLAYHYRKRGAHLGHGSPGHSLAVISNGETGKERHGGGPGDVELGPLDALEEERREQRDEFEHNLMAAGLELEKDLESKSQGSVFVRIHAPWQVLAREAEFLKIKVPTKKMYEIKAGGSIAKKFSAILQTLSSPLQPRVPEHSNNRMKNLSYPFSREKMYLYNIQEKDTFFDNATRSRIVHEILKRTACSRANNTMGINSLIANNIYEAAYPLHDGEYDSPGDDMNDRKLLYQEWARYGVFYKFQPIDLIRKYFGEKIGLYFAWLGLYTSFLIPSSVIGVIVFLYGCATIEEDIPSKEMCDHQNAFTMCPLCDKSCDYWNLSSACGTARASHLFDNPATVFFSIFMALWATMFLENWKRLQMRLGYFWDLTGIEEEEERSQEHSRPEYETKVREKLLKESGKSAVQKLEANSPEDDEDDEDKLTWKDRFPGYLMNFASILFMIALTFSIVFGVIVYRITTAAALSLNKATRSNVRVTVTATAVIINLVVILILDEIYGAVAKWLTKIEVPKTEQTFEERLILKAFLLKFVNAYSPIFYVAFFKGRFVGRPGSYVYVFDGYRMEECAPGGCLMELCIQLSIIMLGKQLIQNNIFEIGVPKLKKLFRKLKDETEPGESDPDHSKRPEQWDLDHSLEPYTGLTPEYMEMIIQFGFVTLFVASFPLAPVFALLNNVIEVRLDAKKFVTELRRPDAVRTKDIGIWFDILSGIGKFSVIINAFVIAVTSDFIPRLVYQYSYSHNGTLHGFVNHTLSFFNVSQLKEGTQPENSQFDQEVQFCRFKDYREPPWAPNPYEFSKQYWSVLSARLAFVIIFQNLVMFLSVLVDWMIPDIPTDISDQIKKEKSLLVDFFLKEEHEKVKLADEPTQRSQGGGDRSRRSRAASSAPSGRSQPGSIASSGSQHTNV
How it was run: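 Whole-cell recording at room temperature in HEK293A cells transfected with GFP-mANO1, GFP-mANO2 or GFP-mTTYH1. 1 s ramps from +80 to -80 mV, holding potential -10 mV. For ANO1/ANO2: pipette CsCl 146 mM with Ca-EGTA-NMDG, pH 7.3; bath NaCl-based, pH 7.3. For TTYH1: Tris-aspartate pipette (pH 7.2) and Tris-HCl bath (pH 7.4), with […] and BaCl2 added to block K+ channels, and hypotonic (220 mOsm/kg) bath. Washout recordings assessed reversibility.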

Structure (SMILES)	inhibition (U-251 [1])	inhibition at 100 µM (U-251 [2])	inhibition (U-251 [3])	GI50 (U-251 [4])	GI50 (U-87 MG)	GI50 (U138-MG)	inhibition (U-251 [5])	inhibition (U-251 [6])	IC50 (Anoctamin-2)	inhibition at 10 µM (U-251 [3])
NC(=O)c1c(NC(=S)NC(=O)c2ccc(Cl)cc2)sc2c1CCC2	inactive	88%	Active	12 µM	23.8 µM	13.2 µM	Active	Dose-dependent effect	7.43 µM	
CC(C)(C)C(=O)Nc1sc2c(c1C(N)=O)CCC(C(C)(C)C)C2 (stereo not drawn)	inactive	95.7%		12.6 µM	31.5 µM	22.2 µM	Active	Dose-dependent effect	15.4 µM	90%
